From PubChem BioAssay come the findings set out here.

Test [1] can be described thus: S. cerevisiae growth inhibition in permissive medium (OD615), pilot counter-assay for S. cerevisiae lifespan shortening project, permissive growth control (AID 705). Particulars: OD615, 24 h, at 10 µM, active compounds read high. In short, it runs like this:
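System: engineered DeaD yeast; Medium: permissive raffinose/galactose medium; Compound dosing: 10 µM single dose, 0.25% DMSO; Incubation: 4 h cell pre-growth, 24 h exposure at 30 °C; Technique: OD at 615 nm; Evaluation: growth inhibition from lowered OD615 after 24 h.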

Test [2] can be described thus: S. cerevisiae growth inhibition in restrictive medium, OD615, pilot screen, restrictive growth control, yeast lifespan reduction project (AID 706;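 active means growth inhibition above a set limit, 3 SD over mean compound inhibition, in both replicates, cut at about 43% in these data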;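 further: modified DeaD lifespan yeast strain shifted to restrictive glucose medium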). Particulars: OD615, 48 h, at 10 µM, active compounds read high. An outline of the steps:
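Material: modified S. cerevisiae; buffer or medium: CSMM-D glucose medium; doses: one concentration, 10 µM final, 0.25% DMSO; incubation: 48 h compound exposure at 30 °C; detection: optical density at 615 nm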

Test [3] is described as follows: doxorubicin toxicity protection in MRP-1 cells – H69AR cells, CellTiter-Glo, duplicate, MRP-1 activator project, pilot screen (AID 807;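 active means viability increase at or above a cutoff of the median across tested compounds plus 3 SD, cut at about 8.5% in these data, passing the limit was not always enough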;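 further: compound pretreatment 18-22 h then 72 h combined with doxorubicin; 0% = doxorubicin alone and 100% = vehicle without doxorubicin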). To be noted: H69AR viability with doxorubicin, CellTiter-Glo luminescence; at 10 µM; active compounds read high.
Test [4] in a line: viability of HCT116 without oncogenic beta-catenin – human colon tumor cells, pilot screen (AID 823;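 active means cell viability at or below a set limit in both duplicate runs, the limit being the all-compound median minus 4 SD, cut at about 23% in these data, passing the limit was not always enough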;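 further: 0% = wells killed by 20 µM Hyamine and 100% = untreated DMSO cell wells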). To be noted: HCT116 beta-catenin knockout viability, CellTiter-Glo, 60 h; at 10 µM; active compounds read low.
Test [5] is described as follows: viability of PTEN-null HCT116 cells – cell-based, HCT116 clonal line, CellTiter-Glo, pilot screen (AID 824;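 active means viability at or below 27.92% in each of two runs, the all-compound median minus 4 SD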;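 further: 0% = 20 µM Hyamine control and 100% = vehicle cell control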). To be noted: HCT116 PTEN-deleted viability, 60 h, at 10 µM, active compounds read low.
The nature of test [6]: RAM pathway blockade in budding yeast – dse1pr::URA3 reporter, 5-FOA selection, pilot screen (AID 869;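 active means inhibition over a set limit, the all-compound mean plus 3 SD, in both replicate runs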;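 further: 0% = DMSO wells with no growth and 100% = 10 µM 1-NA-PP1 with full growth; RAM network block rescues cells from 5-FOA so hits raise OD615 growth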). Particulars: S. cerevisiae dse1pr::URA3 5-FOA growth, OD615, 2 d; at 10 µM; active compounds read high; strain carries analog-sensitive mutant Cbk1 kinase.
A short description of test [7]: RAM signaling pathway blockade in yeast – S. cerevisiae, Pdr1DBD-CYC8 efflux-inhibited sensitized strain, primary screen (AID 1298;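 active means RAM network inhibition above 8.4% in each of two replicates, 3 SD over the compound average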;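 further: 0% = DMSO untreated cells without growth and 100% = 10 µM 1-NA-PP1 full growth; higher means more yeast growth rescued from 5-FOA killing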). Particulars: S. cerevisiae cbk1-as DSE1-URA3 strain, 5-FOA growth OD615, 2 d; at 50 µM; active compounds read high.

Unmarked numbers belong to inactive results. Results filed as inconclusive are left out. Activity calls are given as the source filed them.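 How the source made its calls, unless noted: active means growth inhibition above 25% in both replicates, a cutoff set 3 SD above the mean; inconclusive means above 25% in only one replicate; inactive means the rest.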

Turning to `Cc1ccc2c(c1)NC(=O)C(CC(=O)NCCCN1CCCCC1C)O2` (stereo unspecified), the values for the growth inhibition in test [1] and in test [2] were 6.71% and 8.33%, respectively. Besides, in test [3], the viability increase is -1.72%. Besides, the viability in test [4] and in test [5] was 101% in each case. The inhibition in test [6] is -0.48%. Further, the RAM network inhibition in test [7] was 1.25%.
As to `CSC1=NCCN1C(=O)C(C)Oc1ccccc1` (stereo unspecified), the growth inhibition is 1.44% in test [1] and -0.77% in test [2]. In addition, the viability increase in test [3] is 1.74%. Further, the viability is 101% in test [4] and 99.2% in test [5]. Also, the inhibition in test [6] was 0.34%. Further, the RAM network inhibition in test [7] is 0.46%.
In the case of `CCOc1ccc(N(CC(=O)NCc2ccccc2)S(C)(=O)=O)cc1`, the growth inhibition in test [1] was -0.02%; in test [2], -4.28%. In addition, in test [3], the viability increase was -1.14%. The viability is 103% in test [4] and 101% in test [5]. For the same compound, the inhibition in test [6] is 0.535%. For the same compound, in test [7], the RAM network inhibition is -0.46%.
For the compound `Nc1nc2n(n1)C(c1ccc(Cl)cc1)CC(c1ccc(F)cc1)N2` (stereo unspecified), the growth inhibition in test [1] was -3.33%; in test [2], 13%. In addition, in test [3], the viability increase was 5.31%. Further, the figures for the viability in test [4] and in test [5] were 92.5% and 80.8%, respectively. Further, the inhibition in test [6] is 0.43%. Moreover, the RAM network inhibition in test [7] was 5.91%.
Take `O=C(O)CSc1cccc2cccnc12`: the growth inhibition in test [1] was 15.6%; in test [2], 44.6% (active). In test [3], the viability increase was -0.24%. The viability in test [4] was 96.5%; in test [5], 102%. Besides, the inhibition in test [6] was 1.17%. The RAM network inhibition in test [7] is 1.05%.
With `CCOC(=O)c1c2n(c3c(NCc4ccccc4)ncnc13)CCCC2`, the growth inhibition was -11.4% in test [1] and -10.9% in test [2]. The viability increase in test [3] is -7.91%. Moreover, the viability in test [4] is 83.6%; in test [5], 78.7%. Further, the inhibition in test [6] was 1.23%. In test [7], the RAM network inhibition is 2.51%.
Consider `CCCSc1nnc2c(n1)OC(c1cccn1C)N(C(C)=O)c1ccccc1-2` (stereo unspecified), for which the growth inhibition is -1.32% in test [1] and -5.99% in test [2]. Besides, the viability increase in test [3] is -2.06%. Further, the results for the viability in test [4] and in test [5] were 97.7% and 104%, respectively. Besides, the inhibition in test [6] is 0.505%. Also, in test [7], the RAM network inhibition is 3.57%.
As for `CCCSC1=C(C#N)C(c2ccc(Cl)cc2Cl)CC(=O)N1` (stereo unspecified), the growth inhibition in test [1] was 3.83%; in test [2], 24%. Moreover, the viability increase in test [3] is -1.42%. In addition, the figures for the viability in test [4] and in test [5] were 83.5% and 79.4%, respectively. The inhibition in test [6] is 1.54%. Moreover, the RAM network inhibition in test [7] was 3.58%.
For the compound `Cc1cc(Cl)ccc1NC(=O)CSc1nnc(-c2ccncc2)n1Cc1ccco1`, the figures for the growth inhibition in test [1] and in test [2] were 5.41% and 25%, respectively. Moreover, the viability increase in test [3] is 0.37%. The viability in test [4] is 92.5%; in test [5], 93.9%. Moreover, the inhibition in test [6] was 1%. For the same compound, the RAM network inhibition in test [7] is 3.58%.
Regarding `O=C(CCc1ccccc1)N1CCN(CCO)CC1`, the figures for the growth inhibition in test [1] and in test [2] were -4.45% and 9.8%, respectively. Moreover, the viability increase in test [3] is 0.6%. Also, the viability in test [4] was 101%; in test [5] it was 110%. In addition, the inhibition in test [6] is 0.715%. In test [7], the RAM network inhibition is 3.71%.
`O=C(NCc1ccccn1)C1CC(=O)N(C2CCCC2)C1` (stereo unspecified): the values for the growth inhibition in test [1] and in test [2] were -5.27% and 4.21%, respectively. Also, the viability increase in test [3] was 1.73%. Moreover, the viability in test [4] was 103%; in test [5], 96.9%. Besides, in test [6], the inhibition was 1.5%. Also, in test [7], the RAM network inhibition was 2.33%.
Regarding `Cc1c(NC(=O)c2ccco2)cccc1-c1nc2cccnc2s1`, the growth inhibition was 1.62% in test [1] and -4.21% in test [2]. The viability increase in test [3] is -4.21%. Moreover, the viability was 97.4% in test [4] and 95.5% in test [5]. The inhibition in test [6] is 2.2%. Besides, the RAM network inhibition in test [7] was 5.74%.
Take `COc1ccc(NC(=O)c2nc3nc(C)cc(C(F)F)n3n2)cc1OC`: the growth inhibition in test [1] is -10.9%; in test [2], -6.71%. Besides, in test [3], the viability increase is 2.09%. Besides, the viability in test [4] is 108%; in test [5], 102%. The inhibition in test [6] was 0.885%. The RAM network inhibition in test [7] is 1.05%.
`COc1ccc(Cn2nnc3c(=O)[nH]c(C4CCCN(C(=O)c5ccccc5)C4)nc32)cc1` (stereo unspecified): the growth inhibition in test [1] is -8.47%; in test [2], -8.09%. Moreover, in test [3], the viability increase was -1.66%. The viability in test [4] is 108%; in test [5], 99.9%. In addition, the inhibition in test [6] is -0.35%. Besides, the RAM network inhibition in test [7] was 3.06%.
For `Cc1ccc(C)c(Nc2ncnc3nc[nH]c23)c1`, the results for the growth inhibition in test [1] and in test [2] were -3.29% and 0.02%, respectively. In addition, the viability increase in test [3] is -1.34%. For the same compound, the viability in test [4] and in test [5] was 103% throughout. Moreover, in test [6], the inhibition is 1.55%. Besides, the RAM network inhibition in test [7] is 2.66%.
As to `Cc1ccc(Nc2cc(C)nc3nc(C)nn23)cc1`, the growth inhibition in test [1] was -3.6%; in test [2] it was -11.9%. Also, in test [3], the viability increase is -3.16%. In addition, the viability was 97.4% in test [4] and 95.7% in test [5]. For the same compound, the inhibition in test [6] was 2.35%. Also, in test [7], the RAM network inhibition is 3.26%.
In the case of `Oc1[nH]c2ccccc2c1C=Nc1ccc2c(c1)OCO2`, the growth inhibition is -18.5% in test [1] and -9.39% in test [2]. For the same compound, the viability increase in test [3] is -5.2%. Moreover, the viability is 75% in test [4] and 71.4% in test [5]. For the same compound, the inhibition in test [6] is 1.74%. The RAM network inhibition in test [7] is 1.86%.
For `Cc1ccc(C(=O)NCCCn2ccnc2)o1`, the growth inhibition in test [1] was -1.7%; in test [2] it was -6.83%. The viability increase in test [3] was 0.23%. For the same compound, the viability in test [4] was 101%; in test [5], 97.8%. In test [6], the inhibition was -0.265%. For the same compound, the RAM network inhibition in test [7] was 3.73%.
